pIC50: −log10 of the molar value. Values joined by “and” are separate entries in the source; they are usually repeats but may differ in a detail not shown here. Equal entries are not always repeated. “Also recorded” adds a separate entry of the source.
Tests used:
A. franciscana larvae [1] = assay: ChemRICH chemical similarity enrichment analysis of deregulated metabolites; type: in vivo, Artemia franciscana
A. salina = settings: 2500 mg/L (15 mM); ref 10 (Lestari et al. 2017); cited from earlier work
A. franciscana larvae [2] = assay: Pathway enrichment analysis; type: in vivo, Artemia franciscana; settings: sublethal concentrations (LC10 at 48 h)
Acute toxicity assay = type: in vivo, Artemia franciscana; settings: Artemia franciscana, in vivo, pH 8.5
[3] = test system: Artemia franciscana larvae; assay: Acute toxicity assay; type: in vivo; settings: for Mortality %: corrected, mean ± SEM; for LC1 (20% of the LC10): 20% of the LC10 at 24 h, sublethal concentration used for metabolomics; for LC10 (lethal concentration 10%): probit regression
[4] = test system: Artemia franciscana larvae; assay: Teratogenic effect; type: in vivo; settings: for Body length: mean ± SEM
In short: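 Larvae came from cysts hatched 24 h in aerated ASW (pH ≅ 8.5, 28 °C). Thirty larvae were incubated in 1 mL of test-compound dilution (from DMSO stock, 0.17% DMSO, sonicated) at 25–26.5 °C for 24 h and 48 h. Ten larvae per tube had eye-to-tail length measured from images. A linear mixed-effects model (experiment as random effect) compared each treatment with time-matched ASW + 0.17% DMSO vehicle, with Dunnett adjustment.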

MCF-7 cell line = settings: cited from earlier work
rodent models = settings: cited from earlier work
A. franciscana larvae [5] = assay: Untargeted LC-MS/MS metabolomics of larvae at sublethal concentrations; type: in vivo, Artemia franciscana
[6] = rodent models; cited from earlier work
[7] = LC1 and LC10, 24 and 48 h, vs vehicle control

CCCC(CCC)C(=O)O [VPA, valproic acid]
Ceramide and glycerophosphoinositol clusters, abundance of metabolites (A. franciscana larvae [1]; LC10, sustained up to 48 h): downregulates | Lipid abundance (glycerophospholipid subclasses, linoleic acid and derivatives) (A. franciscana larvae [1]; especially LC1, 48 h): increases | C2-C6 acylcarnitines (fatty acid esters cluster) (A. franciscana larvae [1]; lowest concentration (LC1)): positively impacts | Abundance of amino acids and their derivatives (A. franciscana larvae [1]; most metabolites of the cluster): upward trend | Lethality (A. salina): 100% | Major deregulated / most impacted metabolic pathways (A. franciscana larvae [2]): alanine, aspartate, and glutamate metabolism | LC50 (Acute toxicity assay): > 1000 µg/mL | LC50 at 24 h (Acute toxicity assay): 41.1 mM | LC50 at 48 h (Acute toxicity assay): 18.7 mM | Mortality % ([3]; 3 mM (499 mg/L), 24 h): 1.19 ± 3.15% | Mortality % ([3]; 3 mM (499 mg/L), 48 h): 7.06 ± 3.61% | Mortality % ([3]; 5.4 mM (897 mg/L), 24 h): 1.83 ± 3.66% | Mortality % ([3]; 5.4 mM (897 mg/L), 48 h): 4.98 ± 4.86% | Mortality % ([3]; 9.6 mM (1595 mg/L), 24 h): 10.08 ± 8.85% | Mortality % ([3]; 9.6 mM (1595 mg/L), 48 h): 26.43 ± 8.52% | Mortality % ([3]; 16.8 mM (2792 mg/L), 24 h): 11.11 ± 11.85% | Mortality % ([3]; 16.8 mM (2792 mg/L), 48 h): 29.41 ± 11.96% | Mortality % ([3]; 30 mM (4986 mg/L), 24 h): 35.05 ± 12.82% | Mortality % ([3]; 30 mM (4986 mg/L), 48 h): 62.42 ± 14.69 % | Mortality % ([3]; 54 mM (8974 mg/L), 24 h): 37.32 ± 15.84 % | Mortality % ([3]; 54 mM (8974 mg/L), 48 h): 82.22 ± 9.04 % | Mortality % ([3]; 96 mM (15,954 mg/L), 24 h): 70.18 ± 14.77 % | Mortality % ([3]; 96 mM (15,954 mg/L), 48 h): 96.35 ± 2.13 % | Mortality % ([3]; 168 mM (27,920 mg/L), 24 h): 98.85 ± 1.15 % | Mortality % ([3]; 168 mM (27,920 mg/L), 48 h): 100 ± 0 % | LC1 (20% of the LC10) [3]: 1.79 mM | Concentration at which 100% lethality was achieved ([3]; 48 h): above 96 mM | LC10 (lethal concentration 10%) ([3]; 48 h): 4.71 mM and 783.1 mg/L | Body length ([4]; 3 mM (499 mg/L), 24 h): 0.78 ± 0.008 | Body length ([4]; 3 mM (499 mg/L), 48 h): 0.8 ± 0.01 | Body length ([4]; 5.4 mM (897 mg/L), 24 h): 0.74 ± 0.012 | Body length ([4]; 5.4 mM (897 mg/L), 48 h): 0.77 ± 0.012 | Body length ([4]; 9.6 mM (1595 mg/L), 24 h): 0.69 ± 0.011 | Body length ([4]; 9.6 mM (1595 mg/L), 48 h): 0.68 ± 0.021 | Body length ([4]; 16.8 mM (2792 mg/L), 24 h): 0.67 ± 0.009 | Body length ([4]; 16.8 mM (2792 mg/L), 48 h): 0.66 ± 0.017 | Body length ([4]; 30 mM (4986 mg/L), 24 h): 0.67 ± 0.008 | Body length ([4]; 30 mM (4986 mg/L), 48 h): 0.64 ± 0.013 | Body length ([4]; 54 mM (8974 mg/L), 24 h): 0.61 ± 0.015 | Body length ([4]; 54 mM (8974 mg/L), 48 h): 0.57 ± 0.017 | Body length ([4]; 96 mM (15,954 mg/L), 24 h): 0.56 ± 0.011 | Body length ([4]; 96 mM (15,954 mg/L), 48 h): 0.54 ± 0.01 | Body length ([4]; 168 mM (27,920 mg/L), 24 h): 0.52 ± 0.014 | Body length ([4]; 168 mM (27,920 mg/L), 48 h): 0.5 ± 0.011

CCCC(CCC)C(=O)Nc1ccccc1O [HO-AAVPA, N-(2-hydroxyphenyl)-2-propylpentanamide]
Triacylglycerides cluster, abundance of metabolites (A. franciscana larvae [1]; LC1, 24 h): decreased | Triacylglycerides cluster, abundance of metabolites (A. franciscana larvae [1]; LC10, 24 h): increased | Glycerophosphocholines and glycerophosphoethanolamines clusters (A. franciscana larvae [1]; both concentrations, 48 h): mixed changes | Malonyl carnitine (A. franciscana larvae [1]; fatty acid esters, LC1 and LC10, 24 and 48 h): most sustained alterations | pIC50 (MCF-7 cell line): 3.32 | Major deregulated / most impacted metabolic pathways (A. franciscana larvae [2]): sphingolipid and glycerophospholipid metabolism; also recorded: glycerophospholipid and sphingolipid metabolism | Toxicity compared to VPA (rodent models): lower toxicity | Abundance of L-glutamine, L-asparagine, dihydrothymine and dihydrouracil (A. franciscana larvae [5]; [7]): did not produce any significant impact | Abundance of L-serine and isobutyryl-L-carnitine (A. franciscana larvae [5]; [7]): did not produce any significant impact | Oxysterols (3beta,7alpha-dihydroxy-5-cholestenoate, 3b-hydroxy-5-cholenoic acid, 7-ketodeoxycholic acid, 4alpha-carboxy-5alpha-cholesta-8-en-3beta-ol) (A. franciscana larvae [5]; LC10): increased | Abundance of some triacylglycerides (TG) (A. franciscana larvae [5]; both concentrations, only at 24 h): downregulated | Abundance of 7E,9E,11-Dodecatrienyl acetate (A. franciscana larvae [5]; most notable change, vs vehicle control): downregulation | Abundance of mintsulfide, 3beta,7alpha-Dihydroxy-5-cholestenoate and 4alpha-Carboxy-5alpha-cholesta-8-en-3beta-ol (A. franciscana larvae [5]; vs vehicle control): raised the abundance | Bioavailability compared to VPA [6]: higher bioavailability | LC50 at 24 h (Acute toxicity assay): 450 µM and 106 µg/mL | LC50 at 48 h (Acute toxicity assay): 320 µM and 75.8 µg/mL | Mortality % ([3]; 0.18 mM (42.36 mg/L), 24 h): 1.03 ± 1.15% | Mortality % ([3]; 0.18 mM (42.36 mg/L), 48 h): 16.96 ± 6.69% | Mortality % ([3]; 0.32 mM (75.31 mg/L), 24 h): 10.41 ± 5.92% | Mortality % ([3]; 0.32 mM (75.31 mg/L), 48 h): 30.34 ± 15.25% | Mortality % ([3]; 0.56 mM (131.78 mg/L), 24 h): 60.16 ± 18.53 % | Mortality % ([3]; 0.56 mM (131.78 mg/L), 48 h): 77.3 ± 13.49 % | Mortality % ([3]; 1.00 mM (235.33 mg/L), 24 h): 97.81 ± 1.1 % | Mortality % ([3]; 1.00 mM (235.33 mg/L), 48 h): 100 ± 0 % | LC1 (20% of the LC10) [3]: 0.04 mM | LC10 (lethal concentration 10%) ([3]; 48 h): 0.13 mM and 29.49 mg/L | Toxicity compared to VPA ([3]; acute toxicity, 24 and 48 h): high toxicity; also recorded: higher toxic effects | Body length ([4]; 0.10 mM (23.53 mg/L), 24 h): 0.79 ± 0.011 | Body length ([4]; 0.10 mM (23.53 mg/L), 48 h): 0.82 ± 0.014 | Body length ([4]; 0.18 mM (42.36 mg/L), 24 h): 0.77 ± 0.007 | Body length ([4]; 0.18 mM (42.36 mg/L), 48 h): 0.78 ± 0.015 | Body length ([4]; 0.32 mM (75.31 mg/L), 24 h): 0.76 ± 0.01 | Body length ([4]; 0.32 mM (75.31 mg/L), 48 h): 0.83 ± 0.011 | Body length ([4]; 0.56 mM (131.78 mg/L), 24 h): 0.7 ± 0.014 | Body length ([4]; 0.56 mM (131.78 mg/L), 48 h): 0.69 ± 0.022 | Body length ([4]; 1.00 mM (235.33 mg/L), 24 h): 0.66 ± 0.018 | Body length ([4]; 1.00 mM (235.33 mg/L), 48 h): 0.58 ± 0.018 | Teratogenicity compared to VPA ([4]; larvae length as morphological indicator): lower teratogenicity; also recorded: lower teratogenic
